Test system: MS2 coat protein
Assay: apparent Kd, MS2 coat protein; higher = weaker binding; RNA-MaP array; FMN 200 µM where present
Summary of the method: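 Designs were transcribed by stalled E. coli RNA polymerase on Illumina sequencing-chip clusters. They were titrated with SNAP-549-labelled MS2 coat protein from 0.7 or 1.5 nM, doubling to 3 µM, in 100 mM Tris-HCl pH 7.5, 80 mM KCl, 4 mM MgCl2, BSA, DTT, yeast tRNA and Tween-20, without and then with constant ligand. The apparent Kd is the median of filtered per-cluster fits after normalisation of green signal to red-channel RNA signal and control-cluster median Fmax.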

[1] = designed as: ON switch for flavin mononucleotide, no ligand
[2] = ligand present: flavin mononucleotide, designed as: ON switch for flavin mononucleotide
[3] = designed as: OFF switch for flavin mononucleotide, no ligand
[4] = ligand present: flavin mononucleotide, designed as: OFF switch for flavin mononucleotide

Sequence | apparent Kd [1] [µM] | apparent Kd [2] [µM] | apparent Kd [3] [µM] | apparent Kd [4] [µM]
UUGGACGUCGUAGGAUAUGUAGGAUAUUCCUACAUGAGGAUCACCCAUGUUGACAUGGAAGAAGGCCAGAAGGACGAUGUCCAU | 0.93 | 0.1 | – | –
UUGGGAUGCAAGAAGGGUGACAUGAGGAUCACCCAUGUGUUGUGAAUUCUCGAGAUUUUAUGACCAUAGGAUAUUGCACCGAAC | 0.0285 | 0.0122 | – | –
CAAGCGGGAGGAUAUACAGGGUUGUCCGAAAAUCGCCAGCCACAUGAGGAUCACCCAUGUAGAAGGCCUAUAGA | – | – | 0.053 | 0.0239
UGAGCCUCGUGAGGAUAUACAUGAGGAUCACCCAUGUAAAUGGAAGAACGGAGGAAACUCCGAAUGUAGAAGGCACGAGGCUCA | – | – | 0.145 | 0.773
AGCAUGGUAGGAUAUACGGAGCAUUAGGGUUUGUUAUGUGGACAUGAGGAUCACCCAUGUAGAAGGGCCGUGCA | – | – | 0.0386 | 0.06
AACAUGCUUGGGUAACCUGGCACAUGAGGAUCACCCAUGUGACAGGAUAUCGACGUAGAUGGCGACGAGAAGGGUCCGAUGGGU | – | – | 0.00713 | 0.0108
UUCGCUAAGGUGUAGCGAGACUUGCAAGAAGGGUGAAGAACAUGAGGAUCACCCAUGUAAGCCUUACAGGAUAUUGCUUGACGA | 0.106 | 0.0364 | – | –
CUACAUGAGGAUCACCCAUGUGCGCACUGGAUCAGUGCGCGCAGAAGGGCCAUGGAGAAAGCCAGGCAGGAUAUGCAAAGGGCU | 0.288 | 0.226 | – | –
GGAUAGGACAGAGGAUAUAUGUGCUAGAGAUACUAGCAAAAUUUCCUCACAUGAGGAUCACCCAUGUAGAAGGCUGUCCUAUCG | – | – | 0.0129 | 0.022
UCGUAUACACAAGGAUAUCGAUGGCUUGUAGAUCCUACAUGAGGAUCACCCAUGUUUUUAUAUUGUGAGAAGGUGUAGUGUCUU | 1.17 | 1.91 | – | –
GGCUGACAUGUAGGAUAUCUGCACGUGUAGUGCAGAGAAGGACAUGAGGAUCACCCAUGUAUAGCGACUUCGGUCGCAACAGCC | – | – | 0.0492 | 0.159
UUUGGGUGGCUGGAGGAUAUUCUAGUGGUUACAUGAGGAUCACCCAUGUGUCGCGCGGUACGCGAGGAGAAGGCUGGCGGCCGUU | 0.135 | 0.0351 | – | –
GGGCUCGGAGGAUAUACAAUUCUGGGCUGAAAGGCUCGGGUACAUGAGGAUCACCCAUGUAGAAGGUCGGGUCU | – | – | 0.0159 | 0.0159
UAUAUGUGAGGAUAUCAGGUGUGCUAGCGUACUGGUACAUCUGAGAAGGCACAUGAGGAUCACCCAUGUUUCUU | – | – | 0.0263 | 0.088
AUGGAUACCACAGGAUAUAGCUAGCAUAGCUAGCUAGAAGGGUGGUCCAUCCUAUGUAAAUACAUGAGGAUCACCCAUGUGUCC | 0.403 | 0.207 | – | –
AAGUUCUGAGGAUAUACAUAGAUUUACAUGAGGAUCACCCAUGUUCCUCUAUGUAUUAAUGUAGAAGGCAGAAGAA | – | – | 0.0244 | 0.185
AAAUAGAAUGAGGAUAUCGUACUGGAUAUAGUGCGAGAAGGCAUUACAUGAGGAUCACCCAUGUUUUGUUGGGA | – | – | 0.0256 | 0.0766
CUUUUGUGAGGAUAUUAGUAGUAAAUAAAUAAAAUUACUACUGAGAAGGUACAUGAGGAUCACCCAUGUUCCUC | – | – | 0.0148 | 0.0193
CCAUAGUACAAUUUAGAUCUACAUGAGGAUCACCCAUGUACUGAGGAUAUCAGCUCGAAUAGAGCUGAGAAGGCAGAAUUAAUU | 0.132 | 0.0592 | – | –
AAAAGUCCUGAGGAUAUCGAAACUCCAUUAGGACGAGAAGGCGGGACAUGAGGAUCACCCAUGUGGGCGAGCUC | – | – | 0.232 | 0.475
GUGUACAGAGGAUAUACAUAAGCUAGGAAACUAGCAAACUCACAUGAGGAUCACCCAUGUAGAAGGCUGUACAC | – | – | 0.048 | 0.257
AGAAACUACGAGAAGGACAUGUGAACCUUCAACUACAUGAGGAUCACCCAUGUAGGAUAUCGUAGUUUCAGGAUCGUGAGAUCA | – | – | 0.00593 | 0.00644
CUCAUGUAAGGAUAUGACUACAUAAAAAAAAAAAAAUGUAGUCAGAAGGUACAUGAGGAUCACCCAUGUACAAA | – | – | 0.0537 | 0.035
AAGCCCUGAGGAUAUCCCAACUCGCACAUGAGGAUCACCCAUGUUCUUCUCUGGGUUUCGGGAGAAGGCAGGCCUC | – | – | 0.0965 | 0.0438
UGAUCGAGAGAUCUUAGAUUCUGGUAGGAUAUACAUUAUGUUUAAAAUACAUGAGGAUCACCCAUGUAGAAGGACUAGAGUCUA | – | – | 0.00676 | 0.0139
UAUUAACACGAAGGAUAUGGUUACAUGAGGAUCACCCAUGUAUGUAUAUUGAUCUAGAUUUUUGACCAGAAGGUCGUGAGUAAA | – | – | 0.0239 | 0.0382
UUAUUAUAUGUAGGAUAUGCAUAUUAUUAUUAUGCAGAAGGACAUGAGGAUCACCCAUGUAUAUUAUUAUUAUAUAUUAUAUAU | – | – | 0.0301 | 0.0537
UUUGGGUGAGGAUAUCAGUCUGGAUCAGACUAGAUCCUGACUGAGAAGGCACAUGAGGAUCACCCAUGUGAGUU | – | – | 0.294 | 0.32

Sequence | apparent Kd [1] [µM] | apparent Kd [2] [µM] | apparent Kd [3] [µM] | apparent Kd [4] [µM]
GCUGGUCAAGGAUAUAUAUGACGUGCUUCGGCACGAAGAUCACAUGAGGAUCACCCAUGUAGAAGGUGACCAGC | – | – | 0.0969 | 0.793
CAUGGGACUUCCUCGCGGAACAUGAGGAUCACCCAUGUUGCGGAGGAUAUACUUCGGCGCUCCGAGUAGAAGGCUGCAGAUCCC | – | – | 0.0244 | 0.0331
GCCUUAUCUGUCAGGAUAUACAAUAAAAUAUUUUUGUAGAAGGGACAUGAGGAUCACCCAUGUACAUUACAUUG | – | – | 0.042 | 0.262
UGUUGUAUUACAGGAUAUCUAUUAGUUAUAUUUAGAGAAGGGUAUUCACAUGAGGAUCACCCAUGUAUAUACGAGGAAGUUGUG | 0.0546 | 0.0619 | – | –
ACAAGCUCACAUGAGGAUCACCCAUGUGGUCGCUAAUAUACCAGAAGGGUGGGUCCUAAUGAUGUACAGGAUAUGGAGUAGGCG | 0.196 | 0.062 | – | –
AUAUAUCAUACAGGAUAUACAUGAGGAUCACCCAUGUGUCCUCCAUAAUUGACACCAAUUAUGCUGUAGAAGGGUAUGAUAUAU | – | – | 0.293 | 0.258
GCAGGUUAAGUCAGGAUAUACCUAUGGAUACAUAGGUAGAAGGGACAUGAGGAUCACCCAUGUGACUCACCUGC | – | – | 0.0279 | 0.0576
AUUUAAAUGUCAGGAUAUGGUAGAUUAUUCUUAUCAGAAGGGAUAAUUAUACUCAAGUACAUGAGGAUCACCCAUGUUAAAUCA | 0.0103 | 0.0103 | – | –
GCUCUAUGCGAGAAGGCGUGCAACAUGAGGAUCACCCAUGUCAGAGAUAUGAGGAUAUUGCAUAGAGCAAAAGACGGAAACGUC | 0.00668 | 0.00448 | – | –
CAACAGUCAGGAUAUGCAAAAAAAAAAAAAAAAAAAAAAAAGCAGAAGGGACAUGAGGAUCACCCAUGUUGUCG | – | – | 0.03 | 0.0167
GCCCGGGCAGGAUAUGCAGGCCCGGGAAACCGGGCCAUGGGACAUGAGGAUCACCCAUGUAGAAGGGCCCGGGC | – | – | 0.0171 | 0.0173
GGGUACAUCGGAGGAUAUCAUGUAAAUACAUGAGGAUCACCCAUGUCGAUAGAGACAUCGGAGAUUGAGAAGGCCGAUGUACCG | 0.0417 | 0.3 | – | –
UUUUUGUGAGGAUAUCAGUAGUAAAAAAAUAAAAUUACUACUGAGAAGGCACAUGAGGAUCACCCAUGUUUUUU | – | – | 0.0417 | 0.0965
ACAAAGCAUGUAGGAUAUCCAUUGCGUCGCGAUGGAGAAGGACAACACACAUGAGGAUCACCCAUGUGAUCACCCAUGUCAUGU | – | – | 0.866 | 1.21
AUCAGCUCGUCAGGAUAUACGCCACUGCGUCAGCAGUGUGGUAAGAUCACAUGAGGAUCACCCAUGUAGAAGGGACGAGCUGAU | – | – | 0.0109 | 0.147
UGUUGUAUUACAGGAUAUCUAGUGUUUUUAUUUAGAGAAGGGUAUUCACAUGAGGAUCACCCAUGUAUAUACGAGGAAGUUGUG | 0.0559 | 0.0612 | – | –
GGGUACAUGGGAGGAUAUGGGACAUGAGGAUCACCCAUGUGAAAAUUAAAUAUGCCGAGAGGCAACUAGAAGGCCCAUGUACCG | 0.0311 | 0.0153 | – | –
GUGGCUAGUACAGGAUAUUAGUGCGUGUAGUAUUGAGAAGGGUACAUGAGGAUCACCCAUGUGAUCAAUCACUGUUAAGGUCGC | – | – | 0.252 | 0.177
AACAGUACAGGAUAUACAUGAGGAUCACCCAUGUGACAAUUAAGUGGCGUACCACAGAGUAGAAGGGUACUGGA | – | – | 0.035 | 0.151
GGAUAGGACAGAGGAUAUACGUGCUAGAGAGACUAGCAAAAUUUCCUCACAUGAGGAUCACCCAUGUAGAAGGCUGUCCUAUCG | – | – | 0.0163 | 0.432
UCUUUCCGGAAUAUAAGUUGACUUCAGGAUAUCACAUGAGGAUCACCCAUGUGAUGCUUUAUUGCUGAGAAGGGAAGUCAUACC | – | – | 0.0117 | 0.0386
GGGUAAUAUCGAGGAUAUGUCUAGACACAUGAGGAUCACCCAUGUAUGUGUAUAGAAGGCGAUAUUAACAGCAUGUUACAUCCC | 0.0481 | 0.0208 | – | –
GCACAUGGCAUAGGAUAUAGAUCGAUUGUUUAAAUAGGUAGUUGGACUUAACUAGAAGGAUGAAACAUGAGGAUCACCCAUGUA | 0.394 | 0.068 | – | –
CGUGUUGACGAAGGAUAUGGAUACAUGAGGAUCACCCAUGUUUAAUUUGUGAUUUUGUUAAAGUACCAGAAGGUCGAAUACACG | – | – | 0.142 | 0.118
AGGAAACAUGAGGAUCACCCAUGUAAAAAUAUGGGAGGAUAUGCGAAAAGAAACAAAGAAGCAGAAGGCCUAAGAA | 0.0898 | 0.0231 | – | –
UGAUAGGACAGAGGAUAUGCGUAUAGUUAUCUCUACAUGAGGAUCACCCAUGUAGAAGGCUGUCCUAUCUAAGUCGGAAACGAC | – | – | 0.00535 | 0.00522
GUCUCGUCAGGAUAUGACGCUACAUUUUGUUUUUAGAAGAGUCAGAAGGGACAUGAGGAUCACCCAUGUGAUUC | – | – | 0.329 | 0.403

From the EternaBench riboswitch data
